Reference: article PMC3356046 (Frontiers in Oncology, 2011)

Key:
[1] = ref Wang et al., 2006b, Mi et al., 2008; cited from earlier work
[2] = system: BP3 human lymphoma cell line; assay: Apoptosis, Annexin V-FITC and propidium iodide assay, BP3; assay type: cell-based
Method in brief: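 BP3 diffuse large B-cell lymphoma cells were grown in RPMI 1640 with 10% FBS and penicillin/streptomycin, then exposed to varying concentrations of test compound for 1 day. They were stained with FITC-Annexin V and propidium iodide and analysed by flow cytometry. Annexin V-negative/PI-negative cells were scored viable. Mean of two independent experiments ± SE.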

SMILES | oral MTD [1] [mg/kg] | cytotoxic activity against BP3 cell lines [2]
Cc1cc2c(C(C)C)c(O)c(O)c(C=O)c2c(O)c1-c1c(C)cc2c(C(C)C)c(O)c(O)c(C=O)c2c1O [(−) Gossypol] | ~50 | –
CN(C)CC[C@H](CSc1ccccc1)Nc1ccc(S(=O)(=O)NC(=O)c2ccc(N3CCN(Cc4ccccc4-c4ccc(Cl)cc4)CC3)cc2)cc1[N+](=O)[O-] [ABT-737] | – | no cytotoxic activity
